Experiments:
WiDr = experiment: Antiproliferative activity against human WiDr cells after 10 days; type: functional, cell-based; settings: 240 h
RPMI-8226 = experiment: Antiproliferative activity against human RPMI-8226 cells after 10 days; type: functional, cell-based; settings: RPMI-8226, 240 h
A-427 = experiment: Antiproliferative activity against human A-427 cells after 10 days; type: functional, cell-based; settings: A-427, 240 h
Method in brief: (§1)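 Tested as part of a 240-line cancer cell panel (Eurofins Oncopanel); all lines were mycoplasma-negative and STR-verified. Cells were exposed to a compound concentration series in 2D culture for 10 days. The highest concentration was 10 μM or 25 μM, depending on the inhibitor. Antiproliferative IC50 was derived from the mean of three biological replicates.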

HEL 92.1.7 = experiment: Antiproliferative activity against human HEL 92.1.7 cells after 10 days; type: functional, cell-based; settings: HEL 92.1.7, 240 h
Method in brief: (§2)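 10-day 2D proliferation screen of a broad cancer cell panel (about 240 lines, Eurofins Oncopanel). All lines were mycoplasma negative and STR verified. Compounds were dosed up to a top concentration of 10 μM or 25 μM, depending on the inhibitor. Anti-proliferative IC50 values are the average of three biological replicates.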

A101D = experiment: Antiproliferative activity against human A101D cells after 10 days; type: functional, cell-based; settings: 240 h; method in brief: as §1
MDA-MB-231 = experiment: Antiproliferative activity against human MDA-MB-231 cells after 10 days; type: functional, cell-based; settings: MDA-MB-231, 240 h
Method in brief: (§3)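 Broad cancer cell line panel (Eurofins Oncopanel, about 240 lines; mycoplasma negative, STR verified) grown in 2D culture and exposed to compound in a 10-day proliferation assay. The top concentration was 10 μM for the SMYD2 inhibitor series and 25 μM for the SMYD3 inhibitor. The proliferative IC50 is taken from concentration-response data, each value the mean of three biological replicates.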

Y79 = experiment: Antiproliferative activity against human Y79 cells after 10 days; type: functional, cell-based; settings: Y79, 240 h
SHP77 = experiment: Antiproliferative activity against human SHP77 cells after 10 days; type: functional, cell-based; settings: SHP77, 240 h
MG-63 = experiment: Antiproliferative activity against human MG-63 cells after 10 days; type: functional, cell-based; settings: MG-63, 240 h; method in brief: as §3
[1] = Antiproliferative activity against human SW579 cells after 10 days; type: functional, cell-based; settings: SW579, 240 h
SW1353 = experiment: Antiproliferative activity against human SW1353 cells after 10 days; type: functional, cell-based; settings: SW1353, 240 h
T98G = experiment: Antiproliferative activity against human T98G cells after 10 days; type: functional, cell-based; settings: 240 h
DU-145 = experiment: Antiproliferative activity against human DU-145 cells after 10 days; type: functional, cell-based; settings: DU-145, 240 h; method in brief: as §2
NCI-H520 = experiment: Antiproliferative activity against human NCI-H520 cells after 10 days; type: functional, cell-based; settings: NCI-H520, 240 h; method in brief: as §3
[2] = Antiproliferative activity against human CML-T1 cells after 10 days; type: functional, cell-based; settings: CML-T1, 240 h; method in brief: as §1
RPMI-7951 = experiment: Antiproliferative activity against human RPMI-7951 cells after 10 days; type: functional, cell-based; settings: RPMI-7951, 240 h
BHT-101 = experiment: Antiproliferative activity against human BHT-101 cells after 10 days; type: functional, cell-based; settings: BHT-101, 240 h; method in brief: as §1
[3] = Antiproliferative activity against human C32TG cells after 10 days; type: functional, cell-based; settings: 240 h; method in brief: as §1
MV4-11 = experiment: Antiproliferative activity against human MV4-11 cells after 10 days; type: functional, cell-based; settings: MV4-11, 240 h; method in brief: as §3
SK-LMS-1 = experiment: Antiproliferative activity against human SK-LMS-1 cells after 10 days; type: functional, cell-based; settings: SK-LMS-1, 240 h
A-375 = experiment: Antiproliferative activity against human A-375 cells after 10 days; type: functional, cell-based; settings: A-375, 240 h; method in brief: as §1
U-87 MG = experiment: Antiproliferative activity against human U-87MG cells after 10 days; type: functional, cell-based, U-87MG ATCC; settings: 240 h
SiHa = experiment: Antiproliferative activity against human SiHa cells after 10 days; type: functional, cell-based; settings: 240 h
[4] = Antiproliferative activity against human RKOE6 cells after 10 days; type: functional, cell-based; settings: RKOE6, 240 h
Method in brief: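 Tested in the Eurofins Oncopanel of about 240 cancer cell lines, all mycoplasma-negative and STR-verified. Cells were exposed to compound for 10 days in 2D culture, and a proliferative IC50 was derived from the concentration series. The highest concentration tested was 10 μM in the SMYD2 inhibitor screen and 25 μM in the SMYD3 inhibitor screen. Values are means of three biological replicates.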

HeLa = experiment: Antiproliferative activity against human HeLa cells after 10 days; type: functional, cell-based; settings: 240 h; method in brief: as §2
RD = experiment: Antiproliferative activity against human RD cells after 10 days; type: functional, cell-based; settings: 240 h; method in brief: as §3
CAKI-1 = experiment: Antiproliferative activity against human CAKI-1 cells after 10 days; type: functional, cell-based; settings: CAKI-1, 240 h; method in brief: as §1
CAPAN-1 = experiment: Antiproliferative activity against human CAPAN-1 cells after 10 days; type: functional, cell-based; settings: CAPAN-1, 240 h; method in brief: as §1
HuCCT-1 = experiment: Antiproliferative activity against human HuCCT-1 cells after 10 days; type: functional, cell-based; settings: HuCCT-1, 240 h; method in brief: as §2
HCT-15 = experiment: Antiproliferative activity against human HCT-15 cells after 10 days; type: functional, cell-based; settings: HCT-15, 240 h
Method in brief: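 Cell lines run in the Eurofins Oncopanel broad cancer panel, all mycoplasma-negative and STR-verified. Cells were exposed to a compound concentration series in a 10-day proliferation assay, and an anti-proliferative IC50 was derived. Values are the mean of three biological replicates.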

SW982 = experiment: Antiproliferative activity against human SW982 cells after 10 days; type: functional, cell-based; settings: SW982, 240 h
NCI-H446 = experiment: Antiproliferative activity against human NCI-H446 cells after 10 days; type: functional, cell-based; settings: NCI-H446, 240 h; method in brief: as §3
[5] = Antiproliferative activity against human A7 cells after 10 days; type: functional, cell-based; settings: A7, 240 h; method in brief: as §1
L-428 = experiment: Antiproliferative activity against human L-428 cells after 10 days; type: functional, cell-based; settings: L-428, 240 h; method in brief: as §3
JAR = experiment: Antiproliferative activity against human JAR cells after 10 days; type: functional, cell-based; settings: 240 h; method in brief: as §3
MDA-MB-436 = experiment: Antiproliferative activity against human MDA-MB-436 cells after 10 days; type: functional, cell-based; settings: MDA-MB-436, 240 h; method in brief: as §3
J82 = experiment: Antiproliferative activity against human J82 cells after 10 days; type: functional, cell-based; settings: J82, 240 h; method in brief: as §3
BeWo = experiment: Antiproliferative activity against human BeWo cells after 10 days; type: functional, cell-based; settings: 240 h; method in brief: as §1
HT-3 = experiment: Antiproliferative activity against human HT-3 cells after 10 days; type: functional, cell-based; settings: HT-3, 240 h; method in brief: as §2
BFTC-905 = experiment: Antiproliferative activity against human BFTC-905 cells after 10 days; type: functional, cell-based; settings: BFTC-905, 240 h; method in brief: as §1
ST486 = experiment: Antiproliferative activity against human ST486 cells after 10 days; type: functional, cell-based; settings: ST486, 240 h
SK-MES-1 = experiment: Antiproliferative activity against human SK-MES-1 cells after 10 days; type: functional, cell-based; settings: SK-MES-1, 240 h
T-24 = experiment: Antiproliferative activity against human T24 cells after 10 days; type: functional, cell-based; settings: T-24, 240 h
CAMA-1 = experiment: Antiproliferative activity against human CAMA-1 cells after 10 days; type: functional, cell-based; settings: CAMA-1, 240 h; method in brief: as §1
SW872 = experiment: Antiproliferative activity against human SW872 cells after 10 days; type: functional, cell-based; settings: SW872, 240 h
AGS = experiment: Antiproliferative activity against human AGS cells after 10 days; type: functional, cell-based; settings: 240 h; method in brief: as §1
PC-3 = experiment: Antiproliferative activity against human PC-3 cells after 10 days; type: functional, cell-based; settings: PC-3, 240 h; method in brief: as §3

SMILES: Cc1cn(CCN2CCN(c3ccccc3-c3cc(C#N)cc(C(=O)NCCCN4CCCC4)c3)CC2)c2ccccc12
- IC50 (WiDr): 838 nM
- IC50 (RPMI-8226): 1560 nM
- IC50 (A-427): 1340 nM
- IC50 (HEL 92.1.7): 3530 nM
- IC50 (A101D): 1230 nM
- IC50 (MDA-MB-231): 1070 nM
- IC50 (Y79): 3530 nM
- IC50 (SHP77): 1650 nM
- IC50 (MG-63): 6120 nM
- IC50 [1]: 2980 nM
- IC50 (SW1353): 2980 nM
- IC50 (T98G): 5870 nM
- IC50 (DU-145): 4130 nM
- IC50 (NCI-H520): 2700 nM
- IC50 [2]: 1100 nM
- IC50 (RPMI-7951): 2050 nM
- IC50 (BHT-101): 1430 nM
- IC50 [3]: 2360 nM
- IC50 (MV4-11): 1010 nM
- IC50 (SK-LMS-1): 2410 nM
- IC50 (A-375): 1910 nM
- IC50 (U-87 MG): 2850 nM
- IC50 (SiHa): 3260 nM
- IC50 [4]: 1070 nM
- IC50 (HeLa): 2960 nM
- IC50 (RD): 954 nM
- IC50 (CAKI-1): 2790 nM
- IC50 (CAPAN-1): 5090 nM
- IC50 (HuCCT-1): 1240 nM
- IC50 (HCT-15): 1700 nM
- IC50 (SW982): 5790 nM
- IC50 (NCI-H446): 3160 nM
- IC50 [5]: 2540 nM
- IC50 (L-428): 1490 nM
- IC50 (JAR): 2880 nM
- IC50 (MDA-MB-436): 3030 nM
- IC50 (J82): 3150 nM
- IC50 (BeWo): 2880 nM
- IC50 (HT-3): 3270 nM
- IC50 (BFTC-905): 2500 nM
- IC50 (ST486): 955 nM
- IC50 (SK-MES-1): 1180 nM
- IC50 (T-24): 2940 nM
- IC50 (CAMA-1): 2930 nM
- IC50 (SW872): 2530 nM
- IC50 (AGS): 1270 nM
- IC50 (PC-3): 2770 nM

SMILES: O=C(NC1CN(Cc2cnn(Cc3ccccc3)c2)C1)c1cn(C2CC2)nn1
- IC50 (WiDr): > 10000 nM
- IC50 (RPMI-8226): > 10000 nM
- IC50 (A-427): > 10000 nM
- IC50 (HEL 92.1.7): > 10000 nM
- IC50 (A101D): > 10000 nM
- IC50 (MDA-MB-231): > 10000 nM
- IC50 (Y79): > 10000 nM
- IC50 (SHP77): > 10000 nM
- IC50 (MG-63): > 10000 nM
- IC50 [1]: > 10000 nM
- IC50 (SW1353): > 10000 nM
- IC50 (T98G): > 10000 nM
- IC50 (DU-145): > 10000 nM
- IC50 (NCI-H520): > 10000 nM
- IC50 [2]: > 10000 nM
- IC50 (RPMI-7951): > 10000 nM
- IC50 (BHT-101): > 10000 nM
- IC50 [3]: > 10000 nM
- IC50 (MV4-11): > 10000 nM
- IC50 (SK-LMS-1): > 10000 nM
- IC50 (A-375): > 10000 nM
- IC50 (U-87 MG): > 10000 nM
- IC50 (SiHa): > 10000 nM
- IC50 [4]: > 10000 nM
- IC50 (HeLa): > 10000 nM
- IC50 (RD): > 10000 nM
- IC50 (CAKI-1): > 10000 nM
- IC50 (CAPAN-1): > 10000 nM
- IC50 (HuCCT-1): > 10000 nM
- IC50 (HCT-15): > 10000 nM
- IC50 (SW982): > 10000 nM
- IC50 (NCI-H446): > 10000 nM
- IC50 [5]: > 10000 nM
- IC50 (L-428): 2610 nM
- IC50 (JAR): > 10000 nM
- IC50 (MDA-MB-436): > 10000 nM
- IC50 (J82): > 10000 nM
- IC50 (BeWo): > 10000 nM
- IC50 (HT-3): > 10000 nM
- IC50 (BFTC-905): > 10000 nM
- IC50 (ST486): > 10000 nM
- IC50 (SK-MES-1): > 10000 nM
- IC50 (T-24): > 10000 nM
- IC50 (CAMA-1): > 10000 nM
- IC50 (SW872): > 10000 nM
- IC50 (AGS): > 10000 nM
- IC50 (PC-3): > 10000 nM
